This is a sample that favours compounds with a hit; in the whole collection about 1.1% have one here.
CAL PDZ FP-1: inhibitors of human CAL PDZ peptide binding. Q9HD26. hit rate 0.02% among 330,000. inhibition, % at 20 µM. purified CAL PDZ, TMR-peptide fluorescence polarization, 1 h;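 active = highest replicate inhibition of at least 40%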;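 note: plate controls were DMSO neutral control wells for no effect and unlabeled competitor peptide control wells for full effect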
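Assay system – tagged CAL PDZ protein CerCALP, purified · Timing – 1 h at RT · Compound – single point, 20 µM · Measured by – fluorescence polarization from S- and P-plane intensities, G-factor corrected · Evaluation – inhibition from polarization loss · Probe or stimulus – TMR reporter peptide T*-PRC34 · Buffer or medium – pH 7.4 phosphate-saline buffer, reducing agent, detergent, IgG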
ERp5 inh: inhibitors of human ERp5. hit rate 0.05% among 350,000. ERp5 insulin aggregation, absorbance 650 nm, 90 min. inhibition, % at 9.99 µM;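 active = mean replicate inhibition above about 25%, with every replicate also reaching it, limit read from the data, passing the limit was not always enough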
Target sequence (Q15084 whole entry, looked up): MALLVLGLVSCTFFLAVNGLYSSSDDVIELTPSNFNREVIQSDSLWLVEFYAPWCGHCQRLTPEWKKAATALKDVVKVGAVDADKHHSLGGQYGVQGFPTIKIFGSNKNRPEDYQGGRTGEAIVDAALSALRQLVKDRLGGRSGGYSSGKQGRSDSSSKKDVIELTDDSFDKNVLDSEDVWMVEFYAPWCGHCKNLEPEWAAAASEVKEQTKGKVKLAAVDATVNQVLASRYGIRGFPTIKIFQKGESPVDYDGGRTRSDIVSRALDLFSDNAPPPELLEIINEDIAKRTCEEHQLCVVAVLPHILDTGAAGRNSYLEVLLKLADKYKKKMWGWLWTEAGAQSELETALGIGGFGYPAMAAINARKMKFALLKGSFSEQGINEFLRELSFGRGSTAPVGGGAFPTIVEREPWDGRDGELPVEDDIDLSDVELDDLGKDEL
ERAP1 HTS inh: ERAP1 (human) enzyme inhibition; Q9NZ08; inhibition, % at 10.7 µM; hit rate 0.15% among 340,000; AID 652197; recombinant ERAP1, Leu-AMC fluorescence, 60 min;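 active = mean replicate inhibition of at least 30%, or all replicates individually reaching that 30% level; inactive = mean below 30% and not every replicate reaching it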;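 note: 0% = neutral control wells and 100% = L-leucinethiol positive control wells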
Rin1 Abl inh: blocks binding of human Rin1 to Abl | AID 588664 | inhibition, % at 7.35 µM | hit rate 0.4% among 360,000 | P00519+Q13671 | TR-FRET Rin1/Abl binding, biochemical; in the data active = inhibition above about 5%, passing the limit was not always enough
CAL PDZ FP-2: CAL PDZ (human) peptide binding inhibition. purified CAL PDZ, TMR-peptide fluorescence polarization, 1 h. inhibition, % at 24.9 µM. hit rate 0.92% among 300,000. AID 602252;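 active = mean inhibition of at least 30% with at least half of replicates also reaching 30%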;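 note: 0% = DMSO neutral control and 100% = excess unlabeled competitor peptide PRC23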
PDI inh: blocks human protein disulfide isomerase activity; P07237; PDI insulin aggregation turbidity, A650, 90 min; inhibition, % at 10 µM; hit rate 0.052% among 350,000; AID 588391;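 active = mean inhibition across replicates of 30% or more, whatever share of single replicates reach that level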
* hit, by the source's call; . = no result given; + = active, no number.

SMILES | CAL PDZ FP-1 | ERp5 inh | ERAP1 HTS inh | Rin1 Abl inh | CAL PDZ FP-2 | PDI inh
CCS(=O)(=O)Nc1ccc2c(c1)C(=O)N(C)C[C@H](OC)[C@@H](C)CN[C@H](C)CO2 | . | 2 | -1 | . | . | .
CC(=O)NC1C(OCc2ccccc2)OC(CO)C(OC(C)=O)C1OC(C)=O (centres undefined) | 1 | . | . | -2 | 46* | -5
C[N+]1(CC(O)COCC2COc3ccccc3O2)CCOCC1 (centres undefined) | -2 | 0 | 104* | -3 | -2 | 2
CCc1ccccc1N1C(=O)CC(Sc2nccc(C)n2)C1=O (centres undefined) | . | 1 | 0 | -1 | 100* | -2
O=C(O)c1ccc(CNC(=O)c2ccccc2NC(=O)c2ccc([N+](=O)[O-])cc2)cc1 | . | 6 | -6 | 1 | 50* | 4
C[N+]1(CC(=O)OC2CCCCCCCCCCC2)CCCC1 | -1 | -1 | 3 | 1 | 97* | -2
O=C(Cc1ccccn1)N1CC(=O)N2[C@@H](CO)[C@H](c3ccc(C#CC4CCCC4)cc3)[C@@H]2C1 | . | 4 | 32* | . | . | .
CO[C@@H](CN(C)Cc1nccs1)[C@@H](C)CN([C@H](C)CO)S(=O)(=O)c1ccc(C)cc1 | . | -2 | 1 | . | . | .
Cc1cc(C)cc(NC(=O)N2CCCC2C(=O)NCc2ccco2)c1 (centres undefined) | 0 | 2 | 2 | -2 | 76* | 5
CCc1noc(C)c1C(=O)Nc1nc2c(C)cccc2s1 | -3 | 0 | 0 | 0 | -7 | 1
C[C@@H]1CN([C@@H](C)CO)C(=O)c2cccc(NS(=O)(=O)c3cn(C)cn3)c2O[C@@H]1CN(C)C(=O)Nc1ccccc1 | . | -7 | 1 | . | . | .
CC(C)(O)CN(C(=O)C(c1ccccc1)c1ccccc1)C1CCCCC1 | 0 | -2 | -2 | 3 | 31* | -32
Cc1cc(C(=O)NNC(=O)c2ccc(Cl)c(S(N)(=O)=O)c2)c(C)o1 | 0 | 0 | -2 | 3 | 64* | -1
COC(=O)C1=C(O)/C(=C\c2ccc(CNS(=O)(=O)c3ccc(Cl)cc3)o2)N=C1C | -2 | 3 | -6 | 6 | 1 | 5
CCCN(CC(=O)Nc1ccccc1C)C(=O)COc1c(Cl)cccc1Cl | -2 | -1 | -1 | 3 | -2 | 4
O=c1c(Br)c(Br)cnn1-c1ccccc1 | -1 | 2 | -3 | -133 | 32* | 9
CC(=O)N1c2ccc(S(=O)(=O)N3CCC(C(=O)Nc4cc(C)ccn4)CC3)cc2CC1C (centres undefined) | -1 | 3 | -3 | 1 | 67* | 1
CC(C)c1ccc(NC(=O)c2n[nH]c(=O)c3ccccc23)cc1 | -1 | 7 | -1 | 4 | 35* | 6
O=C(O)c1ccccc1NS(=O)(=O)c1cccc(NS(=O)(=O)c2cc(Br)ccc2Br)c1 | -1 | 1 | 33* | 2 | -7 | 1
Cc1ccc(S(=O)(=O)Nc2ccccc2C(=O)N2CCN(C)CC2)cc1 | 1 | 1 | 2 | 1 | 44* | -2
O=C(O)c1cc2c(cc1Cl)N1CCCCCC1=NS2(=O)=O | 1 | 0 | -3 | 1 | 51* | -8
Cc1ccccc1S(=O)(=O)NCC[C@H]1CC[C@@H](NS(=O)(=O)c2ccccc2C)[C@H](CO)O1 | . | 0 | -5 | . | . | .
Cc1ccc(C(=O)NCCCN2CCOCC2)cc1N1CCCC1=O | . | . | . | 0 | 40* | 18
CC(C)NC(=O)N(C)C[C@H]1Oc2cc(-c3ccncc3)ccc2S(=O)(=O)N([C@H](C)CO)C[C@@H]1C | . | 2 | -4 | . | . | .
O=C(Cn1c2[n+](c3ccc(C(F)(F)F)cc31)CCCCC2)Nc1ccc(Br)cc1 | 0 | . | . | 2 | 0 | 2
SMILES | CAL PDZ FP-1 | ERp5 inh | ERAP1 HTS inh | Rin1 Abl inh | CAL PDZ FP-2 | PDI inh
O=C(c1ccc(F)cc1)N1CCCCN2[C@H](CO)[C@H](c3ccc(C#CC4(O)CCCC4)cc3)[C@H]2C1 | . | 6 | 5 | . | . | .
Cn1c(C(=O)N2CCN(c3ccccc3)CC2)cc2cc(Cl)ccc21 | -1 | -2 | -2 | -2 | 74* | -11
O=C(CN1CCCc2ccccc21)NC(=O)NC1CCCCC1 | -1 | -2 | 4 | -5 | 82* | -1
COc1ccc(-n2nnc3c(=O)n(CC(=O)N4CCCCC4)cnc32)cc1 | -1 | 1 | 3 | -5 | . | .
Cc1noc(C)c1S(=O)(=O)N(C)C[C@H]1OCCCC[C@@H](C)Oc2ccc(NS(C)(=O)=O)cc2C(=O)N([C@@H](C)CO)C[C@H]1C | . | 0 | 1 | . | . | .
CC=Cc1ccc2n(c1=O)C[C@H]1[C@H](CO)[C@@H](C(=O)NCC3CC3)N(Cc3ccccc3)[C@@H]21 (mixture of isomers) | . | 2 | -1 | . | . | .
COC1OC2COC(c3ccccc3)OC2C2OC12 (centres undefined) | -1 | -5 | 4 | 4 | 144* | 12
Cc1ccc2c(c1)C(=C(C#N)C#N)CCN2 | -1 | -1 | 1 | 0 | 39* | 0
CN1CCN(Cc2c(O)c(Cl)cc3c(-c4ccccc4)cc(=O)oc23)CC1 | -3 | . | . | -6 | 0 | 6
C[C@H]1CN([C@@H](C)CO)C(=O)c2cc(/C=C/c3ccccc3)cnc2O[C@H]1CN(C)Cc1ccncc1 | . | -2 | 7 | . | . | .
Clc1c(Cl)c(Cl)c2n[nH]nc2c1Cl | -2 | 0 | 3 | -1 | 79* | -6
COc1cc(CC(=O)NC2CCCc3ccccc32)cc(OC)c1OC (centres undefined) | -1 | 1 | 0 | 2 | 43* | 10
O=C(CCC(=O)Nc1ccc(Br)cc1)N/N=C/c1ccccc1O | -2 | -2 | -4 | -3 | + | -19
CCN1/C(=C/C=C/c2sc3ccccc3[n+]2CC)Sc2ccccc21 | -37 | . | . | -16 | -114 | -5
CN(C)CCNc1ccc2ncn3c4ccc(O)cc4c(=O)c1c23 | 1 | 5 | 33* | -62 | -2 | 4
CCc1c(C)c(C#N)c2nc3ccccc3n2c1NCCCN(C)C | . | -1 | -3 | -4 | . | 8
CC(C)c1ccc(NC(=O)c2cc(Br)ccc2Br)cc1 | 0 | -4 | 0 | -3 | 37* | -1
C[C@@H]1CCCCO[C@@H](CN(C)C(=O)Nc2ccccc2)[C@@H](C)CN([C@@H](C)CO)C(=O)c2cc(NC(=O)C3CCCCC3)ccc2O1 | . | 3 | 3 | . | . | .
C[C@H](CO)N1C[C@H](C)[C@H](CN(C)C(=O)CCCN(C)C)OCCCC[C@H](C)Oc2ccc(NS(=O)(=O)c3ccccc3)cc2C1=O | . | -3 | 1 | . | . | .
O=c1cc(-c2ccc(O)cc2)oc2c(C3O[C@H](CO)[C@@H](O)[C@H](O)[C@H]3O)c(O)cc(O)c12 (some centres undefined) | -1 | 0 | 4 | 0 | -1 | 0
CC(C)NC(=O)Nc1ccc2c(c1)C(=O)N([C@H](C)CO)C[C@H](C)[C@H](CN(C)C(=O)Nc1cccc3ccccc13)OCCCC[C@H](C)O2 | . | 2 | 3 | . | . | .
O=C(Nc1ccncc1)c1cccc2ccccc12 | 0 | 1 | . | -2 | -4 | 1
